Results from article PMC8851253 (Heliyon, 2022).

Key:
[1] = In vitro cytotoxic activity, MTT assay; format: cell-based, human; details: human, U-937 cells, Cytotoxicity LC50, U-937 cells, MTT, ±SD (n = 3)
How it was run: (§1)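 Human U-937 macrophages in RPMI 1640/10% FBS are exposed to test compound from 200 to 0.19 µg/mL. MTT formazan is read as OD at 570 nm, with untreated cells as the viability control. Triplicate. LC50 comes from Probit linear regression of dose-response. Classes: LC50 <100 µM potentially cytotoxic, 100–<200 µM mildly cytotoxic, ≥200 µM noncytotoxic.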

[2] = test system: intracellular amastigotes of L. panamensis; assay: Anti-leishmanial activity, GFP flow cytometry in infected U-937 cells; format: cell-based, Leishmania panamensis; details: for EC50: Leishmania panamensis, U-937, 72 h, read-out: Anti-leishmanial EC50; for SI (anti-leishmanial): Selectivity index = LC50 (U-937)/EC50 (L. panamensis); for Anti-leishmanial activity class: L. panamensis
How it was run: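 L. panamensis GFP strain MHOM/CO/87/UA140 stationary promastigotes infect PMA-treated U-937 cells (3×10^5 cells/mL) at 15:1, 3 h at 34 °C, 5% CO2, then washed. At 24 h, test compound (50.0, 12.5, 3.1, 0.8 µg/mL) is added for 72 h at 37 °C. Flow cytometry at 488/525 nm over 10,000 events gives MFI, corrected with uninfected cells. Amphotericin B is the control. Triplicate, two experiments. SI = U-937 LC50/EC50.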

[3] = test system: P. falciparum (3D7 strain); assay: Anti-plasmodial activity, pLDH assay; format: cell-based, Plasmodium falciparum; details: for EC50: Plasmodium falciparum, 3D7, 72 h, read-out: Anti-plasmodial EC50; for SI (anti-plasmodial): Selectivity index = LC50 (U-937)/EC50 (P. falciparum)
How it was run: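 Asynchronous P. falciparum 3D7 at 0.5% parasitemia, 1% hematocrit in RPMI-1640/1% Albumax II is exposed to test compound at 100, 25, 3.125 and 0.78 µg/mL. Incubation is 72 h at 37 °C under 90% N2/5% CO2/5% O2. Freeze-thawed lysate goes into Malstat (pH 9.0) plus NBT/PES for 1 h in the dark. pLDH is read at 650 nm, blank-subtracted. Chloroquine is the control. SI = U-937 LC50/EC50.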

U-937 cells = assay: In vitro cytotoxic activity, MTT assay; format: cell-based, human; details: for Degree of cytotoxicity: class by LC50 scale of b21
How it was run: as §1

[4] = test system: intracellular amastigotes of T. cruzi (Tulahuen strain); format: cell-based, Trypanosoma cruzi; details: for SI (anti-trypanosomal): Selectivity index = LC50 (U-937)/EC50 (T. cruzi); for EC50: Trypanosoma cruzi, TULAHUEN, U-937, 72 h, read-out: Anti-trypanosomal EC50
How it was run: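 T. cruzi Tulahuen (β-galactosidase-transfected) epimastigotes are grown 10 days at 26 °C. U-937 cells (2.5×10^4/100 µL, 0.16 µM PMA) are infected at 5:1 for 24 h at 37 °C, 5% CO2, RPMI/10% FBS, then washed. Six serial compound dilutions run for 72 h. CPRG 100 µM plus 0.1% NP-40 for 4 h, dark, then OD 570 nm, blank-subtracted. Benznidazole is the control. Triplicate, ≥2 experiments. SI = U-937 LC50/EC50.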

SMILES	CC50 [1]	EC50 [2]	SI (anti-leishmanial) [2]	EC50 [3]	Degree of cytotoxicity (U-937 cells)	Toxicity class (U-937 cells; class by United Nations 2009 scale)	SI (anti-trypanosomal) [4]	EC50 [4]	SI (anti-plasmodial) [3]	Anti-leishmanial activity class [2]
C[C@@H]1[C@H](O)[C@@H](C)/C=C/C=C/C=C/C=C/C=C/C=C/C=C/[C@H](O[C@@H]2O[C@H](C)[C@@H](O)[C@H](N)[C@@H]2O)C[C@@H]2O[C@](O)(C[C@@H](O)C[C@@H](O)[C@H](O)CC[C@@H](O)C[C@@H](O)CC(=O)O[C@H]1C)C[C@H](O)[C@H]2C(=O)O [Amphotericin B, reference compound]	32.6 ± 4 µM	0.3 ± 0.1 µM	108.67	–	–	–	–	–	–	–
O=C(/C=C/c1cccc(Br)c1)c1cc2ccccc2oc1=O [Compound A10, 3-[(2E)-3-(3-bromophenyl)prop-2-enoyl]-2H-chromen-2-one]	112 ± 8.2 µM	32.8 ± 3 µM	–	19.6 ± 1.7 µM	mildly cytotoxic (100 ≤ LC50 < 200 μM)	moderately toxic (from 50 to 200 μM moderately toxic)	0.98	114 ± 8.5 µM	–	–
O=C(/C=C/c1ccc(Cl)cc1)c1cc2ccccc2oc1=O [Compound A9, 3-[(2E)-3-(4-chlorophenyl)prop-2-enoyl]-2H-chromen-2-one]	43.4 ± 3.9 µM	59.1 ± 12.7 µM	0.73	18.9 ± 1.5 µM	–	–	0.83	52.1 ± 3.3 µM	–	–
O=C(/C=C/c1ccc2c(c1)OCO2)c1cc2ccccc2oc1=O [Compound A13, 3-[(2E)-3-(1,3-benzodioxol-5-yl)prop-2-enoyl]-2H-chromen-2-one]	38 ± 3.4 µM	> 20 µM	<1.90	15.2 ± 1.1 µM	–	–	0.30	129 ± 11 µM	–	–
O=C(/C=C/c1ccc(Br)cc1)c1cc2ccccc2oc1=O [Compound A11, 3-[(2E)-3-(4-bromophenyl)prop-2-enoyl]-2H-chromen-2-one]	32.1 ± 2.2 µM	31.4 ± 4.2 µM	1.02	20.9 ± 1.2 µM	–	–	0.72	44.4 ± 3.5 µM	1.54	–
Cc1cccc(/C=C/C(=O)c2cc3ccccc3oc2=O)c1 [Compound A4, 3-[(2E)-3-(3-methylphenyl)prop-2-enoyl]-2H-chromen-2-one]	5.7 ± 0.1 µM	10.7 ± 5.7 µM	0.53	35.3 ± 1.4 µM	–	–	0.11	50 ± 5.3 µM	0.16	highly active (Compounds with EC50 ≤ 25 μM were considered highly active)
CCOc1cc(/C=C/C(=O)c2cc3ccccc3oc2=O)ccc1O [Compound A12, 3-[(2E)-3-(3-ethoxy-4-hydroxyphenyl)prop-2-enoyl]-2H-chromen-2-one]	8.5 ± 1.6 µM	6.6 ± 1.3 µM	1.29	15 ± 0.5 µM	–	–	0.21	41.2 ± 1.1 µM	0.57	–
COc1ccc(/C=C/C(=O)c2cc3ccccc3oc2=O)cc1 [Compound A3, 3-[(2E)-3-(4-methoxyphenyl)prop-2-enoyl]-2H-chromen-2-one]	11.4 ± 2.3 µM	> 6 µM	<1.89	38.7 ± 5.6 µM	–	–	0.03	327 ± 62.4 µM	0.29	–
O=C(/C=C/c1cccc([N+](=O)[O-])c1)c1cc2ccccc2oc1=O [Compound A7, 3-[(2E)-3-(3-nitrophenyl)prop-2-enoyl]-2H-chromen-2-one]	112 ± 10.6 µM	64.7 ± 8.6 µM	1.73	17.9 ± 1.7 µM	mildly cytotoxic (100 ≤ LC50 < 200 μM)	–	0.23	496 ± 62 µM	–	–
O=C(Cn1ccnc1[N+](=O)[O-])NCc1ccccc1 [Benznidazole, reference compound]	> 200 µM	–	–	–	–	–	>13.83	14.5 ± 0.1 µM	–	–
O=C(/C=C/c1cccc(O)c1)c1cc2ccccc2oc1=O [Compound A5, 3-[(2E)-3-(3-hydroxyphenyl)prop-2-enoyl]-2H-chromen-2-one]	5.9 ± 0.2 µM	2.1 ± 0.2 µM	2.85	26.7 ± 3.6 µM	–	–	0.31	18.7 ± 2.4 µM	0.22	–
O=c1ccc2ccccc2o1 [Coumarin, reference compound]	12.9 ± 0.5 µM	64.4 ± 21.8 µM	0.20	50.7 ± 5.7 µM	–	–	<1.83	> 7 µM	0.25	–
CCN(CC)CCCC(C)Nc1ccnc2cc(Cl)ccc12 (stereo not shown) [Chloroquine, reference compound]	155 ± 5.2 µM	–	–	3.3 ± 0.4 µM	–	–	–	–	46.34	–
O=C(/C=C/c1ccccc1)c1cc2ccccc2oc1=O [Compound A1, 3-[(2E)-3-phenylprop-2-enoyl]-2H-chromen-2-one]	6.7 ± 0.1 µM	3.7 ± 0.5 µM	1.82	25.7 ± 3.5 µM	–	–	0.15	44.1 ± 4.2 µM	0.26	highly active (Compounds with EC50 ≤ 25 μM were considered highly active)
O=C(/C=C/c1ccc([N+](=O)[O-])cc1)c1cc2ccccc2oc1=O [Compound A8, 3-[(2E)-3-(4-nitrophenyl)prop-2-enoyl]-2H-chromen-2-one]	–	197 ± 76.9 µM	3.05	18.4 ± 1 µM	–	–	1.91	314 ± 19.9 µM	–	–
COc1cccc(/C=C/C(=O)c2cc3ccccc3oc2=O)c1 [Compound A2, 3-[(2E)-3-(3-methoxyphenyl)prop-2-enoyl]-2H-chromen-2-one]	5.8 ± 0.1 µM	2.5 ± 0.2 µM	2.31	23.3 ± 1.5 µM	–	–	0.20	28.4 ± 5.7 µM	0.25	–
O=C(/C=C/c1ccccc1)c1ccccc1 [Chalcone, reference compound]	27.9 ± 0.5 µM	15 ± 1.44 µM	1.86	769 ± 72 µM	–	–	0.28	99.9 ± 39 µM	0.04	–
O=C(/C=C/c1ccc(O)cc1)c1cc2ccccc2oc1=O [Compound A6, 3-[(2E)-3-(4-hydroxyphenyl)prop-2-enoyl]-2H-chromen-2-one]	7.5 ± 0.4 µM	8.2 ± 4 µM	0.91	16.6 ± 0.9 µM	–	–	0.17	43.2 ± 6.4 µM	0.45	–
